The source of these data is ChEMBL document CHEMBL3751804, “Carbazole-containing sulfonamides and sulfamides: Discovery of cryptochrome modulators as antidiabetic agents” (Bioorg Med Chem Lett, 2016).

The first series has as its system Salmonella typhimurium. The series is described as follows: Genotoxicity in Salmonella typhimurium by Ames assay. Particulars: salmonella enterica subsp. enterica serovar typhimurium. The class given is toxicity, organism-based.
In the case of `O=S1(=O)CCCN1CC(O)Cn1c2ccccc2c2ccccc21` (stereo unspecified), the Activity result is “Non-toxic”.

Another series deals with Voltage-gated inwardly rectifying potassium channel KCNH2 (Homo sapiens, UniProt Q12809). The series is described as follows: Inhibition of human ERG.
Voltage-gated inwardly rectifying potassium channel KCNH2, sequence (Q12809 whole entry): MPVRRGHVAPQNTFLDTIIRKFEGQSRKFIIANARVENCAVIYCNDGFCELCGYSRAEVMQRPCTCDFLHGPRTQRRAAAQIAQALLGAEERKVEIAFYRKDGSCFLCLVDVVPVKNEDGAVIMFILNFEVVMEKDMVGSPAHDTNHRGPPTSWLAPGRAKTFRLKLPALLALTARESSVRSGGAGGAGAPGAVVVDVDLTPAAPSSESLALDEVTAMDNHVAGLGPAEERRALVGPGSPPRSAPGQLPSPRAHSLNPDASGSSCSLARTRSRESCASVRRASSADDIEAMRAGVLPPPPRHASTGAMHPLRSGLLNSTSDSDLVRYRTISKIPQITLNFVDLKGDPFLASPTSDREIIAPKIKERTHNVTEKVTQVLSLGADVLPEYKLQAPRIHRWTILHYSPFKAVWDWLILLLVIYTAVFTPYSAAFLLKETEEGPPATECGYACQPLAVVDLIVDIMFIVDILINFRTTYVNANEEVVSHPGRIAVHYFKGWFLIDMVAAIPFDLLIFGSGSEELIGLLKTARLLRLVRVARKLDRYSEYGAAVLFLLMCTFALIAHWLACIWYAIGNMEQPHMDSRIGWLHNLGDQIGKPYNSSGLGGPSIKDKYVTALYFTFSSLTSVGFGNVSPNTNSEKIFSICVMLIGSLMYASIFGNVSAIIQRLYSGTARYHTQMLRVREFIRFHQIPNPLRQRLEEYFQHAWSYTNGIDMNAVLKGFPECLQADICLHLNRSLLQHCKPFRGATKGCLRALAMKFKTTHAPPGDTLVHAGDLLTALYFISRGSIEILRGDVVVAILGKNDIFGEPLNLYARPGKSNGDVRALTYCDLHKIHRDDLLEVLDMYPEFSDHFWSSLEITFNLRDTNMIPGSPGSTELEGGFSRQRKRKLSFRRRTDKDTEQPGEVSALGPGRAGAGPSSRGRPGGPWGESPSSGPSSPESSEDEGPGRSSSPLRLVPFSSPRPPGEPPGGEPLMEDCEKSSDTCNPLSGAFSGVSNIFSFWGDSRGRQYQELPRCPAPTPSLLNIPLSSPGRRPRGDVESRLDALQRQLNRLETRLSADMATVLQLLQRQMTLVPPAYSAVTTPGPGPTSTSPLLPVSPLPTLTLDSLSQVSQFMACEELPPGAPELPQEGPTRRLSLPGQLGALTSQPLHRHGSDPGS
Details: not given; call rule not given here
Consider `O=S1(=O)CCCN1CC(O)Cn1c2ccccc2c2ccccc21` (stereo unspecified), for which the “inhibition (INH)” value is on record as “Not Active”.

For the next series, the target named is T1, Period circadian protein homolog 2 (Homo sapiens) (UniProt O15055).
T1 sequence (whole entry): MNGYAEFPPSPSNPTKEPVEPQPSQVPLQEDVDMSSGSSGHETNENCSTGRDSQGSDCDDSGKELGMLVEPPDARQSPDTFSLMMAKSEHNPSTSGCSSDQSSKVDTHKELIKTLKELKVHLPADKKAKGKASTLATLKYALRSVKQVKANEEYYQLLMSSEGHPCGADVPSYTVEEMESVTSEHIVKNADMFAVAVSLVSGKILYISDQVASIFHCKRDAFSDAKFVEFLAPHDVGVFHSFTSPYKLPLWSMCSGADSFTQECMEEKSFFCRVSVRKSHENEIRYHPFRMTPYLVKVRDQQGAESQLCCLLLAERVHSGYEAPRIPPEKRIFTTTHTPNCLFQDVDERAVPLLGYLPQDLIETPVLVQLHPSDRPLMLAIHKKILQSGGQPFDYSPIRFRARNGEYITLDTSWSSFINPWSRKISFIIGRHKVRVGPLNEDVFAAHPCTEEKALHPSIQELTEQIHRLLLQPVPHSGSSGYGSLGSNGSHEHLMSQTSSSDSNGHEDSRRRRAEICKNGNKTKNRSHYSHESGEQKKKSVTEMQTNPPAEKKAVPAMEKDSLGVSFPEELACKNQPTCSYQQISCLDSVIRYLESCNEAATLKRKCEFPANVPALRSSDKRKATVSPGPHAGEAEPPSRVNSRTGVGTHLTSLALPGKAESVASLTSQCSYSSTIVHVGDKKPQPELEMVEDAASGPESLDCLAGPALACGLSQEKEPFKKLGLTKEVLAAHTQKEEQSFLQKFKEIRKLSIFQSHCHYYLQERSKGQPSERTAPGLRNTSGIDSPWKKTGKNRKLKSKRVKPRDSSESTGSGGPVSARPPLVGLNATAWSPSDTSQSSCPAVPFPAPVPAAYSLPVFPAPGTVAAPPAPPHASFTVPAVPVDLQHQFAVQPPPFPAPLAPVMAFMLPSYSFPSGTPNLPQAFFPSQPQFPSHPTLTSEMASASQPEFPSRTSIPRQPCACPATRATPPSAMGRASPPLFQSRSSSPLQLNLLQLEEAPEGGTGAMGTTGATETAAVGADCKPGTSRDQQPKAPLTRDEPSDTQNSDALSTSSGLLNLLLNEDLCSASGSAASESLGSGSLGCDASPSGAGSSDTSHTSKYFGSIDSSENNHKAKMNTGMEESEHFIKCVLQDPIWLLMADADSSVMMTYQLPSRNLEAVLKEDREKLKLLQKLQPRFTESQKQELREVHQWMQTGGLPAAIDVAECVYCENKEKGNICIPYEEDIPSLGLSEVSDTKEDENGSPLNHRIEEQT
The series is described as follows: Reduction of amplitude effect of PER2 in human U2OS cells harboring Per2-dLuc luciferase reporter gene assessed as effects on circadian rhythms. The format is cell-based.
Details: not given
In outline: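 Human osteosarcoma U2OS cells carrying a Per2-dLuc luciferase reporter, treated continuously; circadian luminescence rhythm amplitude followed. 8-point threefold dilution series; EC50 taken as concentration giving 50% of the compound's own maximal response (titrations without plateau give no EC50).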
For `CS(=O)(=O)N(CC(O)Cn1c2ccccc2c2ccccc21)C1CCCCC1` (stereo unspecified), the Activity result was “Dose-dependent effect”. Still for that read-out and setting: then `O=S1(=O)CCCCN1CC(O)Cn1c2ccccc2c2ccccc21` (stereo unspecified), with “Dose-dependent effect”.

As to `CN1CCN(CC(O)Cn2c3ccccc3c3ccccc32)S1(=O)=O` (stereo unspecified), the Activity entry was “Dose-dependent effect”. Still for that read-out and setting: to `CS(=O)(=O)N(CC(O)Cn1c2ccccc2c2ccccc21)C1CCC1` (stereo unspecified) belongs “Dose-dependent effect”; to `O=S1(=O)NCCCN1CC(O)Cn1c2ccccc2c2ccccc21` (stereo unspecified), “Dose-dependent effect”.

Turning to `CN1CCCN(CC(O)Cn2c3ccccc3c3ccccc32)S1(=O)=O` (stereo unspecified), the Activity entry was “Dose-dependent effect”. On the same count and under the same terms, then `CS(=O)(=O)N(CC(O)Cn1c2ccccc2c2ccccc21)C1CC(F)(F)C1` (stereo unspecified), with “Dose-dependent effect”. Turning to `CS(=O)(=O)N(CC(O)Cn1c2ccccc2c2ccccc21)c1ccc(F)cc1` (stereo unspecified), the Activity result is “Dose-dependent effect”. Same read-out and setting: then `O=S1(=O)CCCN1CC(O)Cn1c2ccccc2c2ccccc21` (stereo unspecified), with “Dose-dependent effect”; and `CS(=O)(=O)N(CC(O)Cn1c2ccccc2c2ccccc21)C1CCC(F)(F)CC1` (stereo unspecified), with “Dose-dependent effect”; and `CS(=O)(=O)N(CC(O)Cn1c2ccccc2c2ccccc21)C1CC1` (stereo unspecified), with “Dose-dependent effect”. The same measure, in the same setting: then `CC(C)CS(=O)(=O)N(Cc1ccco1)CC(O)Cn1c2ccccc2c2ccccc21` (stereo unspecified), with “Dose-dependent effect”; and `CS(=O)(=O)N(CC(O)Cn1c2ccccc2c2ccccc21)C1CCCC1` (stereo unspecified), with “Dose-dependent effect”; and `CN(CC(O)Cn1c2ccccc2c2ccccc21)S(C)(=O)=O` (stereo unspecified), with “Dose-dependent effect”.

For `CS(=O)(=O)N(CC(O)Cn1c2ccccc2c2ccccc21)C1CCOCC1` (stereo unspecified), the Activity entry is “Dose-dependent effect”. The same measure, in the same setting: to `CCCCS(=O)(=O)N(Cc1ccco1)CC(O)Cn1c2ccccc2c2ccccc21` (stereo unspecified) belongs “Dose-dependent effect”; to `CCCS(=O)(=O)N(Cc1ccco1)CC(O)Cn1c2ccccc2c2ccccc21` (stereo unspecified), “Dose-dependent effect”. As to `O=S1(=O)CCN1CC(O)Cn1c2ccccc2c2ccccc21` (stereo unspecified), the Activity entry is “Dose-dependent effect”. Turning to `CS(=O)(=O)N(Cc1ccccc1)CC(O)Cn1c2ccccc2c2ccccc21` (stereo unspecified), the Activity result is “Dose-dependent effect”.

As to `O=S1(=O)NCCN1CC(O)Cn1c2ccccc2c2ccccc21` (stereo unspecified), the Activity result is “Dose-dependent effect”. Still for that read-out and setting: to `O=S1(=O)COCCN1CC(O)Cn1c2ccccc2c2ccccc21` (stereo unspecified) belongs “Dose-dependent effect”.

On to `CS(=O)(=O)N(CC(O)Cn1c2ccccc2c2ccccc21)c1cccc(F)c1` (stereo unspecified), for which the Activity result is “Dose-dependent effect”.

On to `COCCS(=O)(=O)N(Cc1ccco1)CC(O)Cn1c2ccccc2c2ccccc21` (stereo unspecified), for which the Activity result was “Dose-dependent effect”. Turning to `CCCN(CC(O)Cn1c2ccccc2c2ccccc21)S(C)(=O)=O` (stereo unspecified), the Activity entry is “Dose-dependent effect”. On the same count and under the same terms, then `CCS(=O)(=O)N(Cc1ccco1)CC(O)Cn1c2ccccc2c2ccccc21` (stereo unspecified), with “Dose-dependent effect”; and `CS(=O)(=O)N(CC(O)Cn1c2ccccc2c2ccccc21)c1ccccc1F` (stereo unspecified), with “Dose-dependent effect”. On the same count and under the same terms, then `CS(=O)(=O)N(CC(O)Cn1c2ccccc2c2ccccc21)c1ccccc1` (stereo unspecified), with “Dose-dependent effect”; and `COCCN(CC(O)Cn1c2ccccc2c2ccccc21)S(C)(=O)=O` (stereo unspecified), with “Dose-dependent effect”; and `CS(=O)(=O)N(CC(O)Cn1c2ccccc2c2ccccc21)C1COC1` (stereo unspecified), with “Dose-dependent effect”. As to `O=S(=O)(c1ccccc1)N(Cc1ccco1)CC(O)Cn1c2ccccc2c2ccccc21` (stereo unspecified), the Activity entry is “Dose-dependent effect”. As to `CC(C)S(=O)(=O)N(Cc1ccco1)CC(O)Cn1c2ccccc2c2ccccc21` (stereo unspecified), the Activity result is “Dose-dependent effect”.

Turning to `CCN(CC(O)Cn1c2ccccc2c2ccccc21)S(C)(=O)=O` (stereo unspecified), the Activity result is “Dose-dependent effect”. Same read-out and setting: to `O=S(=O)(C1CCOC1)N(Cc1ccco1)CC(O)Cn1c2ccccc2c2ccccc21` (stereo unspecified) belongs “Dose-dependent effect”; to `CC(C)CN(CC(O)Cn1c2ccccc2c2ccccc21)S(C)(=O)=O` (stereo unspecified), “Dose-dependent effect”; to `O=S(=O)(C1CCCCC1)N(Cc1ccco1)CC(O)Cn1c2ccccc2c2ccccc21` (stereo unspecified), “Dose-dependent effect”.

Turning to `O=S(=O)(C1CC1)N(Cc1ccco1)CC(O)Cn1c2ccccc2c2ccccc21` (stereo unspecified), the Activity result was “Dose-dependent effect”. On the same count and under the same terms, then `CS(=O)(=O)NCC(O)Cn1c2ccccc2c2ccccc21` (stereo unspecified), with “Dose-dependent effect”; and `O=S(=O)(Cc1ccccc1)N(Cc1ccco1)CC(O)Cn1c2ccccc2c2ccccc21` (stereo unspecified), with “Dose-dependent effect”.

As for `CC(C)N(CC(O)Cn1c2ccccc2c2ccccc21)S(C)(=O)=O` (stereo unspecified), the Activity entry is “Dose-dependent effect”.

Test system in a further series: not listed separately
The series is described as follows: Mean plasma residence time in po dosed ICR mouse.
Details: not given
The format is ADME, organism-based. Put shortly:
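Male ICR mice dosed orally; plasma concentrations followed to derive mean plasma residence time (h).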
Regarding `O=S1(=O)NCCCN1CC(O)Cn1c2ccccc2c2ccccc21` (stereo unspecified), the MRT – broadly, the average time that molecules of a dose stay in the body – was 5.12 h. The same measure, in the same setting: then `O=S1(=O)CCCN1CC(O)Cn1c2ccccc2c2ccccc21` (stereo unspecified), with 7.63 h; and `CN(CC(O)Cn1c2ccccc2c2ccccc21)S(C)(=O)=O` (stereo unspecified), with 3.01 h; and `CS(=O)(=O)NCC(O)Cn1c2ccccc2c2ccccc21` (stereo unspecified), with 1.92 h.

The next series concerns Mus musculus. The experiment in a line: Antidiabetic activity in diet-induced obese C57BL/6J mouse model assessed as reduction of glucose AUC at 100 mg/kg, qd for 7 days. The arrangement: scale not given: the % may be the effect or the level left.
Details: not given
The format is functional. Put shortly:
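Diet-induced obese C57BL/6J mice (25 weeks old, high-fat diet for 19 weeks) dosed 100 mg/kg once daily for 7 days, then given an oral glucose tolerance test; glucose clearance expressed as percent reduction in glucose AUC.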
As for `O=S1(=O)CCCN1CC(O)Cn1c2ccccc2c2ccccc21` (stereo unspecified), the Activity turned out to be 41%.
